From ChEMBL document CHEMBL4311938, “Sirtuin inhibition and anti-cancer activities of ethyl 2-benzimidazole-5-carboxylate derivatives” (Medchemcomm, 2019)
Activity calls are given as the source filed them. The calls are words filed in the database; no cut-off is given here.

Key:
[1] = target: T1, NAD-dependent protein deacetylase sirtuin-3, mitochondrial (Homo sapiens, UniProt Q9NTG7); assay: Inhibition of human recombinant SIRT3 using p53 (317 to 320 residues) conjugated to AMC as substrate incubated for 45 mins in presence of NAD+ by fluorescence assay
T1 sequence (Q9NTG7 whole entry): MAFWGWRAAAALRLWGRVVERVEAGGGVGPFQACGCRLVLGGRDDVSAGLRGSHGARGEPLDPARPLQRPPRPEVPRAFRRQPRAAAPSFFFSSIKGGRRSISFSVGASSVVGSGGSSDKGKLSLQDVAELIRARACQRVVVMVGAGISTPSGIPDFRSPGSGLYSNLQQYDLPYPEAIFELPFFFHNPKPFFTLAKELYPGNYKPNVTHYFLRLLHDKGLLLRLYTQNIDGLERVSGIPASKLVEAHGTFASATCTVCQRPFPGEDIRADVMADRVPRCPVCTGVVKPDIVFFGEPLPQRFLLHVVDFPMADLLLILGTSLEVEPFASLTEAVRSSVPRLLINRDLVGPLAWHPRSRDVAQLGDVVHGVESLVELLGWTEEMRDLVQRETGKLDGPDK

[2] = target: T2, NAD-dependent protein deacetylase sirtuin-1 (Homo sapiens, UniProt Q96EB6); assay: Inhibition of human recombinant SIRT1 using p53 (379 to 382 residues) conjugated to AMC as substrate incubated for 45 mins in presence of NAD+ by fluorescence assay
T2 sequence (Q96EB6 whole entry): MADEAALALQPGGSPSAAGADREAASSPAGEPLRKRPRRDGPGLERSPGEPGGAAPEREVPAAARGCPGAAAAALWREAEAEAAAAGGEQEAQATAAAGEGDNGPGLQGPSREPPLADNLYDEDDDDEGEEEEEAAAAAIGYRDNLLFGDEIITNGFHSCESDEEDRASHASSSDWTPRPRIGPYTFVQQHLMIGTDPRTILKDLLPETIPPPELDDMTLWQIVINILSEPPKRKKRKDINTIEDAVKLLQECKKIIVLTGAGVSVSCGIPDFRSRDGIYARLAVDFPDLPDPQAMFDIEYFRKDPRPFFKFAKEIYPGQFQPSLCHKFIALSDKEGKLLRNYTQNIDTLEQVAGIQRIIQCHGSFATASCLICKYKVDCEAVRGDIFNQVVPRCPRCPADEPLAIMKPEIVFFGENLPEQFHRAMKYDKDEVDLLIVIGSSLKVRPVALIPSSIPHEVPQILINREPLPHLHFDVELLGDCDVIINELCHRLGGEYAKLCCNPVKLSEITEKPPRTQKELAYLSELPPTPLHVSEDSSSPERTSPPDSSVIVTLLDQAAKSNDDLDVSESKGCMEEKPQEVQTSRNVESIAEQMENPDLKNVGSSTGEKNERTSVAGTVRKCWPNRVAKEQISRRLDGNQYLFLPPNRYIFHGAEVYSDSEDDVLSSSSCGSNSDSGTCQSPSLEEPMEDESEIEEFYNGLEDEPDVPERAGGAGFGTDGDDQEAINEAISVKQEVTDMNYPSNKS

[3] = target: T3, NAD-dependent protein deacetylase sirtuin-2 (Homo sapiens, UniProt Q8IXJ6); assay: Inhibition of human recombinant SIRT2 using p53 (317 to 320 residues) conjugated to AMC as substrate incubated for 45 mins in presence of NAD+ by fluorescence assay
T3 sequence (Q8IXJ6 whole entry): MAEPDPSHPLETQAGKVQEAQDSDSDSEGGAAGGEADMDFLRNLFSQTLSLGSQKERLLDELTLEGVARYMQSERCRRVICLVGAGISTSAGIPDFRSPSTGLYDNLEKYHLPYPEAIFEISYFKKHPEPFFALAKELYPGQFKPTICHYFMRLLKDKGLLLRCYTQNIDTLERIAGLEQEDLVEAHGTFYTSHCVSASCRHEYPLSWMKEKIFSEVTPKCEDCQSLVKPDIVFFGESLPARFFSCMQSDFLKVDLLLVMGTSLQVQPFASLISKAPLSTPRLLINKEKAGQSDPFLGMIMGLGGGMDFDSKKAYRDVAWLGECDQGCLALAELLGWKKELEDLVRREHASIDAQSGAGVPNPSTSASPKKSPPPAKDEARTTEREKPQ

[4] = target: T4, NAD-dependent protein deacetylase sirtuin-2 (Homo sapiens) (UniProt Q8IXJ6); assay: Inhibition of SIRT2 in human H103 cells assessed as increase in acetylated alpha tubulin level at 5.83 uM after 72 hrs by Western blot analysis; assay type: cell-based
T4 sequence (whole entry): T3 sequence (Q8IXJ6 whole entry)
Summary of the method: (§1)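 H103 cells were seeded at 5 × 10^5 per well and treated either for 24 h or for 72 h. Lysates were run on SDS-PAGE and blotted to PVDF. Blocking in 5% skimmed milk with primary antibody was done overnight at 4 °C. HRP secondaries were anti-mouse 1:5000 and anti-rabbit 1:1000, 1 h at room temperature, with ECL detection. Acetylated protein was normalized to actin, then to total protein, then to untreated cells. Two independent experiments were run.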

H103 [5] = assay: Induction of apoptosis in human H103 cells assessed as necrotic cells after 24 hrs by AnnexinV-FLTC/propidium iodide staining based flow cytometry (reference value: 7.49 %); assay type: functional
[6] = target: T5, NAD-dependent protein deacetylase sirtuin-1 (Homo sapiens) (UniProt Q96EB6); assay: Inhibition of SIRT1 in human H103 cells assessed as increase in acetylated p53 level at 32 uM after 24 hrs by Western blot analysis; assay type: cell-based; summary of the method: as §1
T5 sequence (whole entry): T2 sequence (Q96EB6 whole entry)

H103 [7] = assay: Cell cycle arrest in human H103 cells assessed as accumulation at S phase after 24 hrs by RNase/7-AAD staining based flow cytometry analysis (reference value: 18 %); assay type: functional
Summary of the method: (§2)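 H103 oral squamous carcinoma cells (ECACC) were seeded at 5 × 10^5 per well, left to adhere overnight and then treated for 24 h. Cells were trypsinized, washed in PBS and fixed in ice-cold 70% ethanol for 30 min at 4 °C. They were stained with RNase plus 7-AAD in staining buffer, and DNA content was read by imaging flow cytometry at 488 nm. G1 = 2N, G2/M = 4N.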

H103 [8] = assay: Cell cycle arrest in human H103 cells assessed as accumulation at G2/M phase after 24 hrs by RNase/7-AAD staining based flow cytometry analysis (reference value: 36.5 %); assay type: functional; summary of the method: as §2
[9] = target: T5, NAD-dependent protein deacetylase sirtuin-1 (Homo sapiens); assay: Inhibition of SIRT1 in human H103 cells assessed as increase in acetylated p53 level at 5.83 uM after 72 hrs by Western blot analysis; assay type: cell-based; summary of the method: as §1
H103 [10] = assay: Induction of apoptosis in human H103 cells assessed as early apoptotic cells after 24 hrs by AnnexinV-FLTC/propidium iodide staining based flow cytometry (reference value: 0.01 %); assay type: functional
[11] = target: T6, NAD-dependent protein deacetylase sirtuin-3, mitochondrial (Homo sapiens) (UniProt Q9NTG7); assay: Inhibition of SIRT3 in human H103 cells assessed as growth inhibition after 72 hrs by MTT assay; assay type: cell-based
T6 sequence (whole entry): T1 sequence (Q9NTG7 whole entry)
Summary of the method: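 H103 cells (ECACC) were seeded at 5 × 10^3 per well and treated for 72 h with final DMSO below 1%. Viability was read by MTT: 4 h at 37 °C in 5% CO2, formazan dissolved in DMSO, absorbance at 570 nm. Proliferation was expressed as the ratio of treated to control absorbance. Experiments were run in triplicate. GI50 was determined.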

H103 [12] = assay: Cell cycle arrest in human H103 cells assessed as accumulation at G1 phase after 24 hrs by RNase/7-AAD staining based flow cytometry analysis (reference value: 38.8 %); assay type: functional; summary of the method: as §2
H103 [13] = assay: Induction of apoptosis in human H103 cells assessed as late apoptotic cells after 24 hrs by AnnexinV-FLTC/propidium iodide staining based flow cytometry (reference value: 1.32 %); assay type: functional
H103 [14] = assay: Induction of apoptosis in human H103 cells assessed as viable cells after 24 hrs by AnnexinV-FLTC/propidium iodide staining based flow cytometry (reference value: 29.4 %); assay type: functional

| Structure (SMILES) | IC50 [1] | IC50 [2] | IC50 [3] | inhibition [4] | Activity (H103 [5]) | inhibition [6] | Activity (H103 [7]) | Activity (H103 [8]) | inhibition [9] | Activity (H103 [10]) | GI50 [11] | Activity (H103 [12]) | Activity (H103 [13]) | Activity (H103 [14]) |
| --- | --- | --- | --- | --- | --- | --- | --- | --- | --- | --- | --- | --- | --- | --- |
| CCOC(=O)c1ccc2[nH]c(-c3ccc(C(F)(F)F)cc3)nc2c1 | > 50 µM | > 50 µM | > 50 µM | – | – | – | – | – | – | – | – | – | – | – |
| CCOC(=O)c1ccc2[nH]c(-c3ccc(Cl)cc3)nc2c1 | – | 33.6 µM | 30.5 µM | – | – | – | – | – | – | – | – | – | – | – |
| CCOC(=O)c1ccc2[nH]c(-c3ccc4c(c3)OCO4)nc2c1 | 9.8 µM | 7.7 µM | 5.6 µM | Active | 11.3% | inactive | 20.3% | 43.2% | inactive | 0.04% | 5.83 µM | 8.1% | 7.82% | 90.6% |
| CCOC(=O)c1ccc2[nH]c(-c3ccc(OC(F)(F)F)cc3)nc2c1 | > 50 µM | > 50 µM | > 50 µM | – | – | – | – | – | – | – | – | – | – | – |
| CCOC(=O)c1ccc2[nH]c(-c3ccc(Br)cc3)nc2c1 | > 50 µM | > 50 µM | 45.8 µM | – | – | – | – | – | – | – | – | – | – | – |
